Source: ChEMBL document CHEMBL1795205, “The new 5- or 6-azapyrimidine and cyanuric acid derivatives of l-ascorbic acid bearing the free C-5 hydroxy or C-4 amino group at the ethylenic spacer: CD-spectral absolute configuration determination and biological activity evaluations” (Eur J Med Chem, 2011)

Legend:
[1] = system: HeLa; test: Cytostatic activity against human HeLa cells assessed as inhibition of cell proliferation after 72 hrs by MTT assay; assay type: functional, cell-based
Method in brief: (§1)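 Monolayer cells grown in DMEM with 10% FBS were seeded on day 0 at 3000–6000 cells/well, set by each line's doubling time. Agents were added the next step in five 10-fold dilutions (0.01–100) for 72 h, with DMSO ≤0.1% and a solvent control. MTT absorbance was converted to percentage growth versus untreated wells on the same plate. Where all PGs exceeded 50, the top concentration was reported as ">". ANOVA/Tukey, p<0.05.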

[2] = system: MCF7; test: Cytostatic activity against human MCF7 cells assessed as inhibition of cell proliferation after 72 hrs by MTT assay; assay type: functional, cell-based; settings: MCF7, 72 h; method in brief: as §1
[3] = system: HepG2; test: Cytostatic activity against human HepG2 cells assessed as inhibition of cell proliferation after 72 hrs by MTT assay; assay type: functional, cell-based; settings: HepG2, 72 h; method in brief: as §1
[4] = system: SW-620; test: Cytostatic activity against human SW620 cells assessed as inhibition of cell proliferation after 72 hrs by MTT assay; assay type: functional, cell-based; settings: SW-620, 72 h; method in brief: as §1
[5] = system: MIA PaCa-2; test: Cytostatic activity against human MIAPaCa2 cells assessed as inhibition of cell proliferation after 72 hrs by MTT assay; assay type: functional, cell-based; settings: MIA PaCa-2, 72 h; method in brief: as §1
[6] = system: WI-38; test: Cytotoxicity against human WI38 cells assessed as inhibition of cell proliferation after 72 hrs by MTT assay; assay type: cell-based; settings: WI-38, 72 h; method in brief: as §1

Structure (SMILES)	IC50 [1] [µM]	IC50 [2] [µM]	IC50 [3] [µM]	IC50 [4] [µM]	IC50 [5] [µM]	IC50 [6] [µM]
Cc1cn(CCC2(N)OC(=O)C(OCc3ccccc3)=C2OCc2ccccc2)c(=O)[nH]c1=O (racemic)	> 100	80.4	> 100	> 100	> 100	> 100
NC1(CCn2ccc(=O)[nH]c2=O)OC(=O)C(OCc2ccccc2)=C1OCc1ccccc1 (racemic)	> 100	> 100	> 100	> 100	> 100	> 100
Nc1ncn(CCC2(N)OC(=O)C(OCc3ccccc3)=C2OCc2ccccc2)c(=O)n1 (racemic)	> 100	> 100	> 100	> 100	> 100	> 100
O=C1O/C(=C\Cn2ncc(=O)[nH]c2=O)C(OCc2ccccc2)=C1OCc1ccccc1	45	3.77	41.3	36.5	20.4	24.6
